Bioassay records from PubChem BioAssay.
A selection: hits, their analogues and other compounds. The true share with any hit is near 2.2%.
PERK inh = block of dimerizer-induced PERK translation repression, primary screen, PERK inhibitor project, CHO PERK-DD cells, SEAP luminescence, HTS | 220,000 compounds, 0.17% hits | Eukaryotic translation initiation factor 2-alpha kinase 3 (Homo sapiens), Q9NZJ5 | inhibition, % at 5.6 µM | CHO PERK-DD fusion, SEAP luminescence translation reporter;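 active = inhibition above the mean inhibition of all tested compounds plus 3 SD, set separately per screening campaign, cut at about 2.9% in these data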;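 note: PERK kinase domain activated by AP20187 dimerizer at 100 nM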
RanGTP-Imp inh = inhibitors of RanGTP-importin-beta interaction, primary screen, biochemical, FRET, CFP-Ran, YFP-importin-beta, homogeneous; Ran GTPase (GTP-bound) - importin-beta complex; inhibition, % (test concentration not listed); cell-free CFP-Ran/YFP-importin-beta FRET ratio; 300,000 compounds, 1.1% hits; AID 2216, 2009;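 active = more than half of the replicate wells show a fall in the fluorescence ratio signal beyond about 16%, limit read from the data, passing the limit was not always enough; inconclusive = exactly half of the replicate wells pass the set limit; inactive = fewer than half of replicates pass the limit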
eIF4E 4G PPI = eIF4E–eIF4G protein interaction inhibitors, primary screen, biochemical, uHTS, TR-FRET, eIF4GI fragment. AID 782, 2007. Eukaryotic translation initiation factor 4E (Mus musculus) + Eukaryotic translation …. 220,000 compounds, 0.37% hits. inhibition, % at 21.7 µM. TR-FRET eIF4E-eIF4GI(517-606) binding, 2 h;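 active = inhibition above about 30%, limit read from the data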
Runt-SMMHC FRET = inhibitors of RUNX1 Runt–CBFb-SMMHC binding, primary screen, biochemical, FRET, Cerulean-Runt, Venus-CBFb-SMMHC, uHTS; AID 1434, 2008; inhibition, % at 20 µM; 220,000 compounds, 0.74% hits; Cerulean-Runt/Venus-CBFb-SMMHC FRET ratio 530/480, 1 h;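 active = mean inhibition across duplicate retests at 20 µM reaching about 50%, limit read from the data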;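 note: inhibitors lower the FRET ratio by blocking Runt binding to CBFb-SMMHC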
Target sequence (Q01196 whole entry, looked up): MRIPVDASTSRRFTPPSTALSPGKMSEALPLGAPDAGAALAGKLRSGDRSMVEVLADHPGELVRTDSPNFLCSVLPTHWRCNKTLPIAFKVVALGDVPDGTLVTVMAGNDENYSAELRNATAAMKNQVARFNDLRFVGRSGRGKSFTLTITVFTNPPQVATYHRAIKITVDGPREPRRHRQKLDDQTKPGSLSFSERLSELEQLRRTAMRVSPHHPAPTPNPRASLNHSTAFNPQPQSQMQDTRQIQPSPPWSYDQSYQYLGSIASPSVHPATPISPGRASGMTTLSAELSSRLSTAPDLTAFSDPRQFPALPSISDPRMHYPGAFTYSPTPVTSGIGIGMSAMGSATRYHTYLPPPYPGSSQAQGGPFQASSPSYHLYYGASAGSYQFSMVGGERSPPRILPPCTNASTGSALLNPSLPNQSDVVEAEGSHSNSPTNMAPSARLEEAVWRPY
Target sequence (Q13951 whole entry, looked up): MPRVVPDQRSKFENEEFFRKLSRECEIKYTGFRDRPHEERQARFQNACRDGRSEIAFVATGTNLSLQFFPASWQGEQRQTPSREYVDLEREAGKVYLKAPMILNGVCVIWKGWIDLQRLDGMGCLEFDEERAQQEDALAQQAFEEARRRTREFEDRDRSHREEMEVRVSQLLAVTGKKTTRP
Runt-CBFb FRET = inhibitors of RUNX1 Runt–CBFb binding, primary screen, biochemical, FRET, Cerulean-Runt, Venus-CBFb, uHTS | Runt-related transcription factor 1 (Homo sapiens) + Core-binding factor subunit beta … | Cerulean-Runt/Venus-CBFb FRET ratio 530/480, 1 h | inhibition, % at 20 µM | 220,000 compounds, 0.46% hits | AID 1496, 2009;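 active = inhibition over about 50% at 20 µM in the single-dose screen, limit read from the data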
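Measured by: fluorescence energy transfer, 422 nm excitation, 530/480 nm emission; Assay system: Cerulean-Runt domain; Medium: Tris pH 7.5 buffer with BSA; Measure: loss of energy transfer signal; Controls: 5 µM unlabeled CBFb as full-inhibition high control; Incubation: protein complex preformed 1 h, compound exposure 1 h, room temperature, dark.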
Hck-Nef inh = inhibitors of Nef-activated human Hck kinase, primary screen, biochemical, Z-Lyte FRET, 384-well, Hck-YEEI; Tyrosine-protein kinase HCK (Homo sapiens), P08631; Recombinant Hck-YEEI plus Nef, Z-Lyte FRET kinase assay; inhibition, % at 20 µM; 220,000 compounds, 0.68% hits; AID 463187, 2010;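 active = Hck-Nef kinase inhibition above about 50%, limit read from the data; inactive = inhibition below that limit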
Each line names hits and unclear results; the compound was inactive in the other large screens; [ ] = dose if it differs, or a comment.

CC(/C=N\NC(=O)CN1CCN(S(=O)(=O)c2ccc(C)cc2)CC1)=C\c1ccccc1	eIF4E 4G PPI 33[fluorescence artefact?]
Cc1ccc(NC(=O)CSc2nnc(C)c(=O)n2N)c(C)c1	none
COc1ccc(CCNC(=S)N2CCC(C(N)=O)CC2)cc1	none
Cc1cc(/C=c2/sc3nc4ccccc4n3c2=O)c(C)n1-c1ccccn1	RanGTP-Imp inh 16
COc1ccc(CCNC(=O)c2c(C)nc3ccccn23)cc1OC	none
Cn1c(C(=O)NC2CCCCC2)cc2c(=O)n3ccccc3nc21	none (no result: PERK inh, eIF4E 4G PPI, Runt-SMMHC FRET, Runt-CBFb FRET, Hck-Nef inh)
CCc1ccc(-n2c(SCC(=O)N3Cc4ccccc4CC3C(=O)O)nnc2-c2ccncc2)cc1 (stereo not drawn)	PERK inh 3.4, RanGTP-Imp inh inconclusive
CC(C)NC(=O)c1ccccc1NC(=O)CS(=O)(=O)Cc1ccccc1	none
CC(=O)Nc1nnc(SCc2ccc(F)cc2)s1	none (no result: Runt-CBFb FRET)
O=C(CN(C(=O)c1csnn1)c1ccc(Cl)cc1)NCCc1ccccc1	none (no result: PERK inh, eIF4E 4G PPI, Runt-SMMHC FRET, Runt-CBFb FRET, Hck-Nef inh)
CCc1ccc2[nH]cc(S(=O)(=O)c3ccc(C)c(C)c3)c(=O)c2c1	none (no result: PERK inh, eIF4E 4G PPI, Runt-SMMHC FRET, Runt-CBFb FRET, Hck-Nef inh)
Cc1ccc2cc(C#N)c(NCCNC(=S)NCCCN(C)C)nc2c1C	none
N#CCc1nc(-c2cc3ccccc3oc2=O)cs1	RanGTP-Imp inh 177
COc1ccc(/C=C/C(=O)N[C@H](C(=O)O)C(C)C)cc1	none
Cc1sc2nc(-c3cccs3)oc(=O)c2c1C	RanGTP-Imp inh 32 (no result: PERK inh, eIF4E 4G PPI, Runt-SMMHC FRET, Runt-CBFb FRET, Hck-Nef inh)
CCOC(=O)N1CC=C2C(C#N)=C(N)C(C#N)(C#N)[C@H](c3ccc(OC(C)C)c(OCC)c3)[C@H]2C1	none
CC(C)C(C(=O)Nc1nccs1)N1C(=O)c2ccccc2C1=O (stereo not drawn)	none
O=C(c1ccccc1)N(Nc1ccccc1)c1ccccc1	eIF4E 4G PPI 98.5
CC1CCC2(CC1)NC(=O)N(CC(=O)c1cn(CCC#N)c3ccccc13)C2=O (stereo not drawn)	none
C=CCOC(=O)C(C#N)c1nc2ccccc2nc1N1CCN(Cc2ccccc2)CC1 (stereo not drawn)	Runt-SMMHC FRET 68 (no result: RanGTP-Imp inh)
COc1ccccc1NC(=O)N1CCCC1C(=O)NCc1ccccc1F (stereo not drawn)	none
COc1ccc(/C=C(\NC(=O)c2ccc([N+](=O)[O-])cc2)C(=O)NCCN2CCOCC2)cc1	none (no result: PERK inh, eIF4E 4G PPI, Runt-SMMHC FRET, Runt-CBFb FRET, Hck-Nef inh)
NNC(=O)c1ccc2[nH]c3c(c2c1)CCCC3	none
CCOC(=O)N1CCN(C(=O)/C=C/c2ccc(C(C)(C)C)cc2)CC1	RanGTP-Imp inh 28 (no result: PERK inh, eIF4E 4G PPI, Runt-SMMHC FRET, Runt-CBFb FRET, Hck-Nef inh)
COc1ccc2c(C=Nc3c(C)n(C)n(-c4ccccc4)c3=O)c(O)n(Cc3ccco3)c(=O)c2c1	RanGTP-Imp inh 20
Cc1cccc(NC(=O)NCc2ccccn2)c1	none
CC(=O)Nc1ccc(S(=O)(=O)NCC2CCC(C(=O)NC(C)c3ccccc3)CC2)cc1 (stereo not drawn)	none
CCCCOCCCn1c(-c2ccco2)nc2nc3ccccc3nc21	eIF4E 4G PPI 54
CCN(CC)CCNC(=O)CCCCn1c(=S)[nH]c2c([nH]c3ccc(OC)cc32)c1=O	eIF4E 4G PPI 47.0
CCCC1=C(C(=O)OCC)C(c2cccs2)C(C#N)=C(N)O1 (stereo not drawn)	RanGTP-Imp inh 30
Cc1ccc2nc3c(cc2c1)c(NC(=O)C(C)(C)C)nn3CC(C)C	RanGTP-Imp inh 44 (no result: PERK inh, eIF4E 4G PPI, Runt-SMMHC FRET, Runt-CBFb FRET, Hck-Nef inh)
CC(=O)NS(=O)(=O)c1ccc(N2C(=O)c3ccccc3C2=O)cc1	RanGTP-Imp inh 20
CCCCn1c(-c2cccs2)nc2nc3ccccc3nc21	Runt-SMMHC FRET 158
COCCNC(=O)/C(C#N)=C/c1ccc(OC(=O)c2cccs2)c(OC)c1	none
CCOC(=O)/C=C(\C)Sc1cc(O)c2ccccc2c1O	Runt-SMMHC FRET 61 (no result: RanGTP-Imp inh)
CCc1ccccc1NC(=O)CSc1nnc(Cn2nnc3ccccc32)n1C	none
COc1ccc(OC)c(Nc2nc(=O)c3cccnc3s2)c1	eIF4E 4G PPI 32 (no result: RanGTP-Imp inh)
COc1cc(-n2c(=O)c3ccccc3n(Cc3cccc(F)c3)c2=O)cc(OC)c1OC	none
N#CC1=C2SCN(Cc3ccccc3)CN2C(=O)CC1c1ccc2c(c1)OCO2 (stereo not drawn)	RanGTP-Imp inh inconclusive
Cc1c(O)nc2sc3ccccc3n2c1=O	PERK inh 4.4
COc1cc2sc3ccc(C#Cc4ccc(N)cc4)cc3c(=O)c2cc1OC	none (no result: PERK inh, eIF4E 4G PPI, Runt-SMMHC FRET, Runt-CBFb FRET, Hck-Nef inh)
CC1=C(C(=O)Nc2ccc(F)cc2)C(c2cccc(C)c2)n2nc(CCCO)nc2N1 (stereo not drawn)	none
Cc1ccc(Nc2nc3ccccc3s2)c(C)c1	none
Nc1cccc2c1C(=O)N(C(=O)c1cccc(S(=O)(=O)N3CCCCCC3)c1)C2=O	RanGTP-Imp inh 19, Runt-SMMHC FRET 62
CN(C)c1c2ccccc2nc2c(F)c(F)c(F)c(F)c12	RanGTP-Imp inh 23 (no result: Runt-CBFb FRET)
Cc1ccc(Cn2c(=N)c(C(=O)NCc3ccco3)cc3c(=O)n4ccccc4nc32)cc1	RanGTP-Imp inh 113.6 (no result: Runt-SMMHC FRET)
CC1=CC(=C2N=C(c3ccccc3)OC2=O)C=C(C)O1	PERK inh 2.9 (no result: eIF4E 4G PPI)
O=C(O)C1CCCCC1C(=O)Nc1cccc(Cl)c1Cl (stereo not drawn)	none
COc1ccccc1C1C(C#N)=C(N)Oc2cc(C)n(CCCn3ccnc3)c(=O)c21 (stereo not drawn)	none
CCCCc1nc2sc3c(=O)n(N)cnc3c2c2c1CCC2	PERK inh 3.0
O=c1c2ccccc2n(CC(O)CN2CCOCC2)c2ccccc12 (stereo not drawn)	RanGTP-Imp inh 79 (no result: PERK inh, eIF4E 4G PPI, Runt-SMMHC FRET, Runt-CBFb FRET, Hck-Nef inh)
CN1CCN(Cn2cc(/C=C/C(=O)c3ccccc3)c3ccccc32)CC1	RanGTP-Imp inh 67
Cc1ccc(-c2cc(N)n(-c3ccc(C)cc3)n2)cc1	none
CCn1cc(CNc2nc3nonc3nc2N2CCCCC2)cn1	none
COc1cccc(-n2nc(C(C)=O)c(=O)[nH]c2=O)c1	none
C(=C\c1nnc(-c2cccs2)o1)/c1ccccc1	none
CC1Cc2cc(/C(O)=C3/C(=O)C(=O)N(CCN4CCOCC4)C3c3ccc(N(C)C)cc3)ccc2O1 (stereo not drawn)	RanGTP-Imp inh 30 (no result: PERK inh, eIF4E 4G PPI, Runt-SMMHC FRET, Runt-CBFb FRET, Hck-Nef inh)
CC(=Nc1ccc(Br)cc1)c1sc2ccccc2c1O	RanGTP-Imp inh 49
